Measurements: ChEMBL document CHEMBL5236609, “Optimization of 1,2,4-Triazole-3-thiones toward Broad-Spectrum Metallo-β-lactamase Inhibitors Showing Potent Synergistic Activity on VIM- and NDM-1-Producing Clinical Isolates” (J Med Chem, 2022)

What was measured:
[1] = Inhibition of bacterial VIM-1 (unknown origin) expressed in Escherichia coli EXPRESS BL21(DE3) assessed as inhibition constant by measuring rate of substrate hydrolysis by UV-visible spectrophotometry; design: species or system Bacteria
Procedure, shortened: (§1)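 Reporter-substrate assay with purified MBL (1–70 nM final) in 50 mM HEPES pH 7.5 at 30 °C. […] Inhibitor 0.5–1000 μM final. Ki derived from the v0/vi vs [I] slope assuming competitive inhibition, or from a Dixon plot. Ki given when inhibition >70%, otherwise % inhibition at 100 μM. Triplicate.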

[2] = Inhibition of bacterial VIM-4 (unknown origin) expressed in Escherichia coli EXPRESS BL21(DE3) assessed as inhibition constant by measuring rate of substrate hydrolysis by UV-visible spectrophotometry; design: species or system Bacteria; procedure, shortened: as §1
[3] = Plasma protein binding in CD-1 mouse plasma measured after 4 hrs by LC-MS/MS analysis; format: ADME, cell-free; settings: read-out: PPB (converted)
Procedure, shortened: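 Binding to mouse plasma proteins (mixed gender) measured; diclofenac as control.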

[4] = Inhibition of bacterial IMP-1 (unknown origin) expressed in Escherichia coli EXPRESS BL21(DE3) assessed as inhibition constant by measuring rate of substrate hydrolysis by UV-visible spectrophotometry; design: species or system Bacteria; procedure, shortened: as §1
[5] = Inhibition of bacterial VIM-2 (unknown origin) expressed in Escherichia coli EXPRESS BL21(DE3) assessed as inhibition constant by measuring rate of substrate hydrolysis by UV-visible spectrophotometry; design: species or system Bacteria; procedure, shortened: as §1
[6] = biological target: T1, Protein deacetylase HDAC6 (Homo sapiens) (UniProt Q9UBN7); assay: Inhibition of recombinant human His-tagged HDAC6 expressed in baculovirus expression system using fluorogenic peptide substrate measured after 45 mins at 100 uM relative to control
T1 sequence (whole entry): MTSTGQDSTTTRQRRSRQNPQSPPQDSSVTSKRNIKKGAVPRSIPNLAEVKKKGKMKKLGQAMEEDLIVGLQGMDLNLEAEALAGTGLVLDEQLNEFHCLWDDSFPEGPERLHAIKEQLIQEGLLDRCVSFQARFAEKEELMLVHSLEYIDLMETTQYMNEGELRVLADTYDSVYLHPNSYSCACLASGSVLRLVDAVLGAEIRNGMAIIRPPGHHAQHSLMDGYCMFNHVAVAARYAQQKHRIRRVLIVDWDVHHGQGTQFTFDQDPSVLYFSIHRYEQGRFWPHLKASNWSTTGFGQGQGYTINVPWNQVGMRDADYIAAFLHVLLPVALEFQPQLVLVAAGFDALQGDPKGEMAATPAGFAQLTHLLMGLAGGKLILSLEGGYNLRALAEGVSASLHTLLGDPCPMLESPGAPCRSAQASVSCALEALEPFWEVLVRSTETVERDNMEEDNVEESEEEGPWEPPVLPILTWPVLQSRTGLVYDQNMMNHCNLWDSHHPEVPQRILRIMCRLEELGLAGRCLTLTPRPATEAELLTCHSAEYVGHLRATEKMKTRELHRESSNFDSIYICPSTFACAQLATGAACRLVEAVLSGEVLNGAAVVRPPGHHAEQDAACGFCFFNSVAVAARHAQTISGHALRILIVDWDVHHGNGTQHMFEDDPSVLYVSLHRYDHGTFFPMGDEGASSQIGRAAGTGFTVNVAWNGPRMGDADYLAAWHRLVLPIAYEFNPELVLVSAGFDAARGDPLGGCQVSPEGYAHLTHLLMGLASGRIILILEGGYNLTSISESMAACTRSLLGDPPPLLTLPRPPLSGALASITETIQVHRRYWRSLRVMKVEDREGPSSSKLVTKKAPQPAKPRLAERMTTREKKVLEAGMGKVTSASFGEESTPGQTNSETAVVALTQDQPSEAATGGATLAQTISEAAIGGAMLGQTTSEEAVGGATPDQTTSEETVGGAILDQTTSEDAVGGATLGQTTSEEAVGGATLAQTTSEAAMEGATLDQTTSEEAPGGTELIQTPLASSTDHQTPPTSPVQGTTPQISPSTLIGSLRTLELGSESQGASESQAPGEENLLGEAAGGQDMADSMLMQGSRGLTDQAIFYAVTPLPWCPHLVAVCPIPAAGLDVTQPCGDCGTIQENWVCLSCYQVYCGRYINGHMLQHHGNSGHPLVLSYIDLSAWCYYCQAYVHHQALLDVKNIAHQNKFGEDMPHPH
Procedure, shortened: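 Human HDAC6 fluorimetric kit with Fluor de Lys substrate; panobinostat as control inhibitor. Percent inhibition at 100 μM, one experiment in duplicate.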

[7] = Solubility in PBS pH 7.4 after 24 hrs by LC-MS/MS analysis; format: physicochemical
Procedure, shortened: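 Solubility in 10 mM PBS, pH 7.4.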

Aminopeptidase N = biological target: T2, Aminopeptidase N (Sus scrofa, UniProt P15145); assay: Inhibition of porcine APN using fluorogenic substrate H-Leu-AMC measured for 1 hr
T2 sequence (P15145 whole entry): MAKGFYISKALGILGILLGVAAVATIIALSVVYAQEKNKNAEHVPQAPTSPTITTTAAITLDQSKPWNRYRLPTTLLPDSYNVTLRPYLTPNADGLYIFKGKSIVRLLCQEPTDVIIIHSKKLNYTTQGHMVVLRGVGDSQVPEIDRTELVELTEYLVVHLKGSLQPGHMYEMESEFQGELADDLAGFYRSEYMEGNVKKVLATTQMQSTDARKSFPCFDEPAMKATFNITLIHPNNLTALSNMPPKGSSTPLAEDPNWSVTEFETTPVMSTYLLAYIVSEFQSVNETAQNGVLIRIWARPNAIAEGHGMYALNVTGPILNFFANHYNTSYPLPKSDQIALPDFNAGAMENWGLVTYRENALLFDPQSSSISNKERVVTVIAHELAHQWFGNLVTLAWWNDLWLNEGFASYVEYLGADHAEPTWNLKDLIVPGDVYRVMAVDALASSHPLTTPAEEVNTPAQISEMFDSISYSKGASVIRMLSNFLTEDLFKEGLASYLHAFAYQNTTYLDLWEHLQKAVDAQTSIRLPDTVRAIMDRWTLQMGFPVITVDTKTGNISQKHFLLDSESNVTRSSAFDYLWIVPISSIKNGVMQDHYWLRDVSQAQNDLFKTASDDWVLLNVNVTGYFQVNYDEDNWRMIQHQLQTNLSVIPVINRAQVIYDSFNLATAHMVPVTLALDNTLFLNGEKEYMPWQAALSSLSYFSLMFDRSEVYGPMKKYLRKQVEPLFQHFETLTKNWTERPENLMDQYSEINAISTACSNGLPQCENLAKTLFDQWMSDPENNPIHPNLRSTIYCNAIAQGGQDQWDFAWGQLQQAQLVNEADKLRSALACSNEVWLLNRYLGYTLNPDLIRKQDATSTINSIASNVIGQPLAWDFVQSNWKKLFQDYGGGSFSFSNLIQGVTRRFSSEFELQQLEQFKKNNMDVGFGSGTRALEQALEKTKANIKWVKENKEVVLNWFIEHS

Klebsiella pneumoniae = assay: Antimicrobial activity against blaVIM-4-producing multidrug-resistant Klebsiella pneumoniae VA-416/02 clinical isolate assessed as meropenem MIC at 32 ug/ml by broth microdilution method (reference value: […] ug/ml); format: functional; settings: dose 32 µg/ml
Procedure, shortened: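 Inoculum was 5×10^4 CFU/well. Each inhibitor was present at a fixed 32 μg/mL, and MICs were also taken without inhibitor.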

Compound	Ki [1] [µM]	Ki [2] [µM]	fraction unbound at 4 h [3]	Ki [4] [µM]	Ki [5] [µM]	inhibition [6] [%]	solubility at 24 h [7] [µM]	IC50 (Aminopeptidase N) [µM]	MIC (Klebsiella pneumoniae) [µg/mL]
O=C(O)[C@H](CCCn1c(-c2ccc3ccccc3c2)n[nH]c1=S)N(Cc1c[nH]cn1)Cc1c[nH]cn1	0.52	0.34	0.048	4.7	0.11	< 100	≥ 200	16	0.03
Cc1[nH]cnc1CN(Cc1c[nH]cn1)[C@@H](CCCn1c(-c2ccccc2)n[nH]c1=S)C(=O)O	0.38	0.42	0.377	4.5	0.35	< 100	≥ 200		0.03
O=C(O)[C@H](CCn1c(-c2ccccc2)n[nH]c1=S)N(Cc1c[nH]cn1)Cc1c[nH]cn1	0.39	0.23	0.45	6.2	0.21	< 100	≥ 200	27	0.03
O=C(O)[C@H](CCCn1c(-c2ccccc2)n[nH]c1=S)N(Cc1ccccn1)Cc1ccccn1	1.7	0.76	0.313		0.96	< 100	≥ 200		0.03
O=C(O)[C@H](CCCn1c(-c2ccccc2)n[nH]c1=S)N(Cc1c[nH]cn1)Cc1c[nH]cn1	0.15	0.2	0.324		0.41	< 100	≥ 200	30	0.03
